The structures appear in SMILES notation. pIC50: −log10 of the molar value. Calls of active or inactive are those of the source. The rule behind the calls is not given here.

The subject of series [1] is LNCaP. Put plainly: Inhibition of actin based pseudopodia formation in androgen-dependent human LNCAP cells at 40 uM after 48 hrs by DAPI staining based fluorescence microscopy assay. It counts as functional, cell-based. A digest of the protocol: (§1)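 Cells in RPMI-1640 with 10% FBS were plated on chamber slides for 12 h, then exposed to compound or DMSO for 48 h at 37 °C. Cells were fixed in 4% paraformaldehyde in PBS, nuclei were stained with DAPI, and nuclear and pseudopodia morphology was examined by fluorescence microscopy.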

For series [2], the system named is LNCaP. As to the kind of experiment: Cytotoxicity against androgen-dependent human LNCAP cells after 72 hrs by SRB assay. The class given is functional, cell-based. A digest of the protocol: (§2)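 SRB assay. Cells were seeded at 3-5 × 10^3 per well in RPMI-1640 with 10% FBS and exposed to a range of concentrations for 72 h; final DMSO was <0.5%. Cells were then fixed in cold 50% TCA for 30 min, stained with 0.04% SRB for 30 min, solubilized in 10 mM Tris base, and read at 515 nm. IC50 is 50% growth inhibition versus untreated control, by log-linear interpolation; mean ± SE of ≥3 independent experiments.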
Background: In SRB staining, fixed cells bind dye roughly in proportion to their protein.

For series [3], the system named is PC-3. Put plainly: Cytotoxicity against androgen-independent human PC3 cells after 72 hrs by SRB assay. It counts as functional, cell-based. To be noted: PC-3, 72 h. A digest of the protocol:
as §2

Series [4] has as its system PC-3. Put plainly: Induction of nuclear enlargement in androgen-dependent human PC3 cells at 40 uM after 48 hrs by DAPI staining based fluorescence microscopy assay. The class given is functional, cell-based. The following applies: in the assay text read “androgen-independent” for “androgen-dependent”. A digest of the protocol: as §1
Series [5] deals with PC-3. Put plainly: Inhibition of actin based pseudopodia formation in androgen-dependent human PC3 cells at 40 uM after 48 hrs by DAPI staining based fluorescence microscopy assay. The class given is functional, cell-based. The following applies: in the assay text read “androgen-independent” for “androgen-dependent”. A digest of the protocol:
as §1

The subject of series [6] is LNCaP. As to the kind of experiment: Inhibition of actin based pseudopodia formation in androgen-dependent human LNCAP cells at 50 uM after 48 hrs by DAPI staining based fluorescence microscopy assay. It counts as functional, cell-based. Put shortly:
as §1

Series [7] concerns PC-3. As to the kind of experiment: Induction of multinucleation in androgen-dependent human PC3 cells at 50 uM after 48 hrs by DAPI staining based fluorescence microscopy assay. It counts as functional, cell-based. The following applies: in the assay text read “androgen-independent” for “androgen-dependent”. A digest of the protocol: as §1
For series [8], the system named is PC-3. Put plainly: Antiproliferative activity against androgen-independent human PC3 cells after 72 hrs by SRB assay. The class given is functional, cell-based. Put shortly:
as §2

The test system of series [9] is PC-3. Put plainly: Inhibition of actin based pseudopodia formation in androgen-dependent human PC3 cells at 50 uM after 48 hrs by DAPI staining based fluorescence microscopy assay. It counts as functional, cell-based. The following applies: in the assay text read “androgen-independent” for “androgen-dependent”. A digest of the protocol:
as §1

Series [10] can be described thus: Drug localization in cytosol of androgen-independent human PC3 cells at 50 uM after 48 hrs by DAPI staining based fluorescence microscopy assay. It counts as ADME, cell-based, PC-3.
Series [11] has as its system LNCaP. Put plainly: Antiproliferative activity against androgen-dependent human LNCAP cells after 72 hrs by SRB assay. It counts as functional, cell-based. A digest of the protocol:
as §2

The subject of series [12] is PC-3. As to the kind of experiment: Inhibition of actin based pseudopodia formation in androgen-dependent human PC3 cells at 30 uM after 48 hrs by DAPI staining based fluorescence microscopy assay. The following applies: in the assay text read “androgen-independent” for “androgen-dependent”. It counts as functional, cell-based. A digest of the protocol:
as §1

The subject of series [13] is LNCaP. Put plainly: Inhibition of actin based pseudopodia formation in androgen-dependent human LNCAP cells at 30 uM after 48 hrs by DAPI staining based fluorescence microscopy assay. The class given is functional, cell-based. Put shortly: as §1
For series [14], the system named is PC-3. As to the kind of experiment: Induction of nuclear enlargement in androgen-dependent human PC3 cells at 30 uM after 48 hrs by DAPI staining based fluorescence microscopy assay. The class given is functional, cell-based. The following applies: in the assay text read “androgen-independent” for “androgen-dependent”. Put shortly:
as §1

The nature of series [15]: Drug localization in nucleus of androgen-independent human PC3 cells at 30 uM after 48 hrs by DAPI staining based fluorescence microscopy assay. The class given is ADME, cell-based. To be noted: pc-3, 48 h.
Series [16] concerns PC-3. Put plainly: Induction of multinucleation in androgen-dependent human PC3 cells at 40 uM after 48 hrs by DAPI staining based fluorescence microscopy assay. The class given is functional, cell-based. The following applies: in the assay text read “androgen-independent” for “androgen-dependent”. Put shortly:
as §1

In series [17] the test system is PC-3. As to the kind of experiment: Cytotoxicity against androgen-independent human PC3 cells at 100 uM within 48 hrs by SRB assay. It counts as functional, cell-based.
Series [18] has as its system LNCaP. Put plainly: Inhibition of actin based pseudopodia formation in androgen-dependent human LNCAP cells at 100 uM after 48 hrs by DAPI staining based fluorescence microscopy assay. It counts as functional, cell-based. A digest of the protocol: (§3)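 Cells were plated in RPMI-1640 with 10% FBS in chamber slides for 12 h, then exposed to compound or DMSO vehicle for 48 h at 37 °C in 5% CO2. They were fixed with 4% paraformaldehyde in PBS, nuclei were stained with DAPI, and the slides were mounted. Pseudopodia and pseudopodia-like extensions were scored visually by fluorescence microscopy against untreated (DMSO) controls.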

In series [19] the test system is PC-3. Put plainly: Inhibition of actin based pseudopodia formation in androgen-dependent human PC3 cells at 100 uM after 48 hrs by DAPI staining based fluorescence microscopy assay. The class given is functional, cell-based. Put shortly: as §3

In general, pIC50 refers to the negative decadic logarithm of the IC50, by convention in mol/L. Low values mean a high IC50, high ones a low IC50. In the case of `COc1cc(/C=C/C(O)=C/C(=O)/C=C/c2ccc(OC)c(OC)c2)ccc1O` [METHYLCURCUMIN], the inhibition result with LNCaP [1] and in the series on PC-3 [5] was “Active” throughout. Also, the results for the negative logarithm of the IC50 (pIC50) in the series with LNCaP [2] and with PC-3 [3] were 4.33 and 4.48, respectively. Further, in the series with PC-3 [4], the outcome was Active.
On to `COc1cc(/C=C/C(=O)/C=C(O)/C=C/c2ccc(OC(C)(C)C(=O)Nc3ccc(C#N)c(C(F)(F)F)c3)c(OC)c2)ccc1O`, for which the inhibition entry in the series on LNCaP [6] and in the series with PC-3 [9] was “Active” throughout. In addition, in the series on PC-3 [7], the outcome was Active. Further, the Activity entry in the series on PC-3 [8] and in the series with LNCaP [11] was “Dose-dependent effect” throughout. Also, the pIC50 in the series on LNCaP [2] is 4.26; with PC-3 [3], 4.32. The Drug uptake result in series [10] was “Active”.
Regarding `COc1cc(/C=C/C(=O)CC(=O)/C=C/c2ccc(O)c(OC)c2)ccc1O` [CURCUMIN], the pIC50 in the series with LNCaP [2] and in the series with PC-3 [3] was 4.44 in each case. Further, the inhibition entry in the series with PC-3 [12] and in the series with LNCaP [13] was “Active” throughout. Also, the outcome with PC-3 [14] was Active. Moreover, the Drug uptake result in series [15] is listed as “Active”.
In the case of `COc1ccc(/C=C/C(=O)/C=C(O)/C=C/c2ccc(OC)c(OC)c2)cc1OC` [DIMETHYLCURCUMIN], the pIC50 with LNCaP [2] was 4.82; in the series with PC-3 [3], 4.63.
Consider `COc1ccc(/C=C/C(=O)/C=C(O)/C=C/c2ccc(OCC(C)(O)C(=O)Nc3ccc(C#N)c(C(F)(F)F)c3)c(OC)c2)cc1OC` (stereo not given), for which the Activity entry in the series with PC-3 [8] and in the series with LNCaP [11] was “Dose-dependent effect” each time. Moreover, the pIC50 with LNCaP [2] was 4.14; in the series on PC-3 [3], 4.00.
Regarding `COc1ccc(/C=C/C(=O)/C=C(O)/C=C/c2ccc(OCCCC(=O)Nc3ccc(C#N)c(C(F)(F)F)c3)c(OC)c2)cc1OC`, the pIC50 with LNCaP [2] is 4.02; in the series on PC-3 [3], below 4.00.
Take `COc1cc(/C=C/C(=O)/C=C(O)/C=C/c2ccc(OC(C)(C)C(=O)Nc3ccc([N+](=O)[O-])c(C(F)(F)F)c3)c(OC)c2)ccc1O`: the Activity entry in the series on PC-3 [8] and with LNCaP [11] was “Dose-dependent effect” throughout. Also, the pIC50 with LNCaP [2] and in the series on PC-3 [3] was below 4.00 throughout.
On to `COc1ccc(/C=C/C(=O)/C=C(O)/C=C/c2ccc(OC(C)(C)C(=O)Nc3ccc(C#N)c(C(F)(F)F)c3)c(OC)c2)cc1OC`, for which the Activity result in the series with PC-3 [8] and in the series on LNCaP [11] was “Dose-dependent effect” in each case. The pIC50 in the series with LNCaP [2] and in the series with PC-3 [3] was below 4.00 in each case.
Consider `COc1cc(/C=C/C(=O)/C=C(O)/C=C/c2ccc(OC(C)(C)C(=O)Nc3ccc(F)c(C(F)(F)F)c3)c(OC)c2)ccc1O`, for which the Activity entry in the series on PC-3 [8] and in the series with LNCaP [11] was “Dose-dependent effect” in each case. The pIC50 in the series on LNCaP [2] is 4.26; in the series with PC-3 [3], 4.28.
For `COc1ccc(/C=C/C(=O)/C(F)=C(O)/C=C/c2ccc(OC)c(OC)c2)cc1OC`, the pIC50 in the series on LNCaP [2] was 4.56; in the series with PC-3 [3], 4.75.
Consider `COc1ccc(/C=C/C(=O)/C=C(O)/C=C/c2ccc(OCC(C)(O)C(=O)Nc3ccc([N+](=O)[O-])c(C(F)(F)F)c3)c(OC)c2)cc1OC` (stereo not given), for which the inhibition entry with LNCaP [1] and in the series with PC-3 [5] was “Active” throughout. The Activity entry with PC-3 [8] and with LNCaP [11] was “Dose-dependent effect” in each case. Also, the pIC50 with LNCaP [2] is 4.38; in the series on PC-3 [3] it was 4.41. Moreover, the outcome in the series with PC-3 [16] was Active.
Consider `CC(O)(CS(=O)(=O)c1ccc(F)cc1)C(=O)Nc1ccc(C#N)c(C(F)(F)F)c1` (racemic) [BICALUTAMIDE], for which, in the series with PC-3 [17], the outcome was inactive. The Activity entry in the series with PC-3 [8] and with LNCaP [11] was “Dose-dependent effect” in each case. The pIC50 with LNCaP [2] is 4.13; in the series on PC-3 [3], 4.12. Besides, the inhibition entry in the series on LNCaP [18] was “inactive”. Also, the inhibition entry in the series with PC-3 [19] was “Active”.
As to `COc1cc(/C=C/C(=O)/C=C(O)/C=C/c2ccc(OC(C)(C)C(=O)Nc3ccc(Cl)c(C(F)(F)F)c3)c(OC)c2)ccc1O`, the Activity result with PC-3 [8] and in the series with LNCaP [11] was “Dose-dependent effect” each time. Moreover, the pIC50 in the series with LNCaP [2] and with PC-3 [3] was below 4.00 throughout.
`COc1ccc(/C=C/C(=O)/C=C(O)/C=C/c2ccc(OC(C)(C)C(=O)Nc3ccc([N+](=O)[O-])c(C(F)(F)F)c3)c(OC)c2)cc1OC`: the Activity result in the series on PC-3 [8] and with LNCaP [11] was “Dose-dependent effect” each time. For the same molecule, the pIC50 in the series on LNCaP [2] and in the series with PC-3 [3] was below 4.00 in each case.
For the molecule `COc1ccc(/C=C/C(=O)/C=C(O)/C=C/c2ccc(OC(C)(C)C(=O)Nc3ccc(Cl)c(C(F)(F)F)c3)c(OC)c2)cc1OC`, the Activity result in the series on PC-3 [8] and in the series on LNCaP [11] was “Dose-dependent effect” throughout. In addition, the pIC50 in the series with LNCaP [2] and with PC-3 [3] was below 4.00 throughout.
Turning to `COc1ccc(/C=C/C(=O)/C=C(O)/C=C/c2ccc(OCCCCCCCCCCC(=O)Nc3ccc(C#N)c(C(F)(F)F)c3)c(OC)c2)cc1OC`, the pIC50 in the series with LNCaP [2] and with PC-3 [3] was below 4.00 in each case.
With `COc1ccc(/C=C/C(=O)C(F)(F)C(=O)/C=C/c2ccc(OC)c(OC)c2)cc1OC`, the pIC50 in the series on LNCaP [2] is 4.27; with PC-3 [3], 4.35.
With `CC(C)C(=O)Nc1ccc([N+](=O)[O-])c(C(F)(F)F)c1` [FLUTAMIDE], in the series on PC-3 [17], the result was inactive. Further, the Activity entry in the series with PC-3 [8] and in the series on LNCaP [11] was “Dose-dependent effect” in each case. The values for the pIC50 in the series on LNCaP [2] and in the series with PC-3 [3] were 4.09 and 4.01, respectively.
Regarding `COc1cc(/C=C/C(=O)/C=C(O)/C=C/c2ccc(OC(C)(C)C(=O)Nc3ccc(C)c(C(F)(F)F)c3)c(OC)c2)ccc1O`, the Activity entry in the series on PC-3 [8] and with LNCaP [11] was “Dose-dependent effect” each time. Also, the pIC50 with LNCaP [2] and in the series with PC-3 [3] was below 4.00 throughout.

(Values after ChEMBL document CHEMBL2046304, “Antitumor agents 290. Design, synthesis, and biological evaluation of new LNCaP and PC-3 cytotoxic curcumin analogs conjugated with anti-androgens” (Bioorg Med Chem, 2012).)
